# Screening results from PubChem.
# Hits are enriched below; roughly 2.9% of the tested compounds scored in any of these assays.
# UBC13 inh = inhibitors of human UBC13 polyubiquitin chain formation; P61088; TR-FRET; inhibition, % at 20 µM; actives 0.47% (n = 330,000); AID 485273; in the data active = inhibition above about 45%, passing the limit was not always enough
# MEKK3 PB1 HTS = MEKK3-MEK5 PB1 interaction, increase or decrease | bead-based flow cytometry, Alexa488-MEK5 binding to MEKK3; actives lie on both sides; 0 = blocked by unlabeled MEK5, 100 = vehicle | binding response (% of control), % at 10 µM | AID 1529 | Q99759 | actives 1.4% (n = 290,000);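 active = binding response more than 3 SD above or below the average of its plate-row segment, actives on both sides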;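 note: Alexa488 bead fluorescence after subtracting the streptavidin-only scavenger bead signal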
# MEKK2 WT-MEK5 = raises or lowers MEK5 binding to wildtype human MEKK2 PB1 domain; bead flow cytometry, Alexa488-MEK5 binding to MEKK2 WT; actives lie on both sides; binding response (% of control), % at 10 µM; actives 1.1% (n = 290,000); AID 1531; in the data active = binding response below about 67% or above about 130%
# MEKK2 mut-MEK5 = signal of MEK5 binding to mutant human MEKK2 PB1 domain | bead flow cytometry, Alexa488-MEK5 binding to MEKK2 mutant | percent response, % at 10 µM | actives 0.35% (n = 290,000) | AID 1530; in the data active = percent response above about 24%, passing the limit was not always enough
# Apaf-1 inh = blocks human Apaf-1 apoptosome activity. O14727. reconstituted apoptosome caspase-3 activity, DEVD-Rh110 fluorescence. inhibition, % at 20 µM. actives 0.71% (n = 330,000); active = inhibition of at least 40% at 20 µM;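 note: plate controls were DMSO wells for no effect and DEVD-CHO caspase inhibitor wells for full effect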
#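 System – cell-free apoptosome with Apaf-1, procaspase-3 and caspase-9 · Buffer or medium – pH 7.5 Hepes buffer with CHAPS, BSA, DTT · Also added – cytochrome c with DEVD-Rh110 · Times – 30 min compound preincubation, 50 min activation, room temperature · Technique – Rh110 fluorescence intensity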
# MEKK2wt confirm = raises or lowers MEK5 binding to wildtype human MEKK2, retest. binding response (% of control), % at 10 µM. AID 1892. bead flow cytometry, Alexa488-MEK5 binding to MEKK2 WT; actives lie on both sides. shares compounds with MEKK3 PB1 HTS. actives 2.4% (n = 5,900); in the data active = binding response below about 16% or above about 210%; inactive = in between
# MEKK2mut confirm = signal of MEK5 binding to mutant human MEKK2, retest; shares compounds with MEKK3 PB1 HTS; bead flow cytometry, Alexa488-MEK5 binding to MEKK2 mutant; percent response, % at 10 µM; actives 2% (n = 5,900); AID 1893; in the data active = percent response mostly above about 71%, no sharp cut-off; inactive = mostly below about 38%;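 note: higher means compound restores mutant binding toward wildtype level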
# MEKK3-MEK5 inh = confirmation of inhibitors of MEK5 binding to human MEKK3; shares compounds with MEKK3 PB1 HTS; bead flow cytometry, Alexa488-MEK5 binding to MEKK3; stronger effect = lower value; binding response (% of control), % at 10 µM; actives 1.8% (n = 5,900); AID 1894;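 active = binding response below 72% of control, or above a set upper limit, though filed actives all read lower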;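 note: 100% = DMSO only wells and 0% = binding blocked by excess unlabeled MEK5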
# An asterisk follows results filed as active; · = not tested or not shown; [ ] = another dose, or the depositor's remark.
SMILES,UBC13 inh,MEKK3 PB1 HTS,MEKK2 WT-MEK5,MEKK2 mut-MEK5,Apaf-1 inh,MEKK2wt confirm,MEKK2mut confirm,MEKK3-MEK5 inh
COc1ccc(C(=O)Oc2ccc[nH]c2=O)cc1,-8,100,96,2,-1,·,·,·
CCCNC(=O)Cc1c(C)oc2ccccc12,0,130*,119,32,-10,99,-5,99
O=C(N/N=C/c1ccc([N+](=O)[O-])o1)c1cn(-c2ccccc2)nc1-c1ccccc1,-30,139*,104,0,17,102,9,108
O=C(NC1CC1)C1CCCN1C(=O)NC1CCCCC1 (centres undefined),8,102,106,1,-7,·,·,·
CCOc1ccccc1CN1CCNC(=O)C1CC(=O)NCCC1=CCCCC1 (centres undefined),-2,103,127,24*,22,125,15,104
COc1ccc(-c2c[n+](CC(=O)N3c4ccccc4Sc4ccccc43)c3n2CCC3)cc1,30,101,123,16,4,·,·,·
CCN(CC)c1ccc(/C=N/OCC(=O)Nc2cccc(C)c2)cc1,6,104,61*[inhibitor],52,21,95,-8,99
COc1ccc(-c2nnc(OCc3ccccc3)c3ccccc23)cc1,-5,129*,104,0,8,110,9,110
CC(C)C1C(c2ccccc2)N(C)C(c2ccccc2)CC1(O)c1ccccc1 (centres undefined),6,99,129,9,22,·,·,·
Clc1cccc(-c2ccc(C3Nc4cccc5cccc(c45)N3)o2)c1,-55,·,·,·,25,·,·,·
CCCCN(C(=O)NC(=O)Nc1ccc(C)cn1)S(C)(=O)=O,4,99,96,5,0,·,·,·
CC(C)CCNC(=O)Cc1csc(-c2ccccc2)n1,-10,2.0*[inhibitor],3.0*[inhibitor],-46,-4,92,-6,91
COc1ccc(N(CC(=O)N2CCN(c3ccc(F)cc3)CC2)S(=O)(=O)c2c(C)n[nH]c2C)cc1,-2,128*,108,-1,9,95,-8,98
COc1cc(-n2c(=O)c3ccccc3n(Cc3cccc(F)c3)c2=O)cc(OC)c1OC,-4,59,73,-9,1,·,·,·
N=c1oc2ccc3ccccc3c2cc1-c1nc(-c2ccccc2)cs1,·,146*,96,-1,·,94,-6,94
NC(=O)c1cc(S(=O)(=O)N2CCc3ccccc3C2)cs1,-2,104,99,2,1,·,·,·
COc1ccc(NC(=O)CCC2CCCCC2)cc1S(=O)(=O)N1CCCCC1,4,104,102,-4,16,·,·,·
CCN1CCN(c2c(Cl)cccc2NC(=O)c2ccc3c(c2)OCCO3)CC1,-1,48*[inhibitor],68,-24,6,110,3,104
Cc1nc(NC(=O)C23CC4CC(CC(C4)C2)C3)sc1Cc1ccc2c(c1)OCO2,10,108,147*,30,10,131,15,105
O=C(Nc1nnc(C2=COCCO2)o1)c1ccc(Cl)cc1,-23,93,95,6,3,·,·,·
CCn1c(SCC(=O)N2CCCC2)nc2ccccc2c1=O,14,74*[inhibitor],52*[inhibitor],5,-12,105,7,109
Cc1c(CC(=O)O)c(=O)oc2cc(OCc3ccc(Br)cc3)ccc12,3,102,100,1,15,·,·,·
Cc1ccc(S(=O)(=O)NCCC(=O)NCCN2CCCCCC2)cc1,13,102,227*,54*,-2,138,7,80
CCOC(=O)c1ccc(N2C(=O)CC(Nc3ccc(O)cc3)C2=O)cc1 (centres undefined),-8,128*,110,28,-16,100,8,104
CCCCc1nnc(NC(=O)CSc2nc(O)c(-c3ccccc3)c(=O)[nH]2)s1,3,117,·,533*,-1,102,0,103
SMILES,UBC13 inh,MEKK3 PB1 HTS,MEKK2 WT-MEK5,MEKK2 mut-MEK5,Apaf-1 inh,MEKK2wt confirm,MEKK2mut confirm,MEKK3-MEK5 inh
Cc1ccc(S(=O)(=O)c2c(N)n(-c3ccccc3)c3nc4ccccc4nc23)cc1,10,136*,102,0,14,94,2,92
Cc1ccc2oc(-c3ccc(NC(=O)c4ccncc4)cc3O)nc2c1,10,97,91,-13,11,·,·,·
Cc1ccc(C)c(OCCC(=O)NNC(=O)c2cc(C)oc2C)c1,5,·,·,·,-8,·,·,·
Cc1ccc2[nH]c(C)c(/C=N/Nc3nc4ccccc4s3)c2c1,33,96,138*,5,1,117,-2,96
Nc1nc(NCc2ccccc2)nc(NCc2ccccc2)c1[N+](=O)[O-],-9,152*,112,1,-6,106,6,106
Cc1ccc(S(=O)(=O)CCNC(=O)Cc2ccccc2)cc1,-1,95,97,-3,17,·,·,·
CC(C)N(C(=O)CSc1ccc(S(=O)(=O)N2CCCCC2)cn1)c1ccccc1,4,·,·,·,18,·,·,·
O=C(Nc1ccccc1)c1cccc(C(F)(F)F)c1,2,144*,108,1,-2,104,1,105
O=C(CN1C(=O)NC2(CCCCC2)C1=O)N1CCN(S(=O)(=O)c2ccccc2)CC1,-4,100,96,0,7,·,·,·
COc1ccc(CN(C)CC2CCCN(CCc3ccccc3C)C2)cc1O (centres undefined),5,102,115,8,4,·,·,·
CN1CCC2(CC1)N=C(c1ccc(F)cc1)C(=S)N2C(=O)c1ccc(C(C)(C)C)cc1,1,101,147*,44,3,115,2,99
CC(=O)OC(C(=O)NC1CCCCC1)c1ccccc1Cl (centres undefined),4,97,101,-4,0,·,·,·
CCOc1ccc(S(=O)(=O)N2CCC(C(=O)NCc3ccccc3CN3CCCC3)CC2)cc1,11,·,·,·,8,·,·,·
Cc1cc(C)cc(N(CCC(=O)Nc2nnc(C)s2)S(=O)(=O)c2ccc(Cl)cc2)c1,5,101,97,1,15,·,·,·
Cc1ccc(-n2[nH]c(C)c(C=NCc3ccncc3)c2=O)cc1,10,130*,125,26,-15,98,1,102
Cc1cn2c(N)c(C=C3C=C(Cl)C(=O)C(Cl)=C3)c(=O)nc2s1,-37,94,50*[inhibitor],-76,13,99,-14,103
